Source: article PMC3113683 (Biochemistry, 2009)
No end group written: not given here. *: point of attachment. Biotin = O=C1N[C@H]2[C@H](CS[C@H]2CCCCC(=O)*)N1

T1: LYP300 (Homo sapiens, UniProt Q9Y2R2)
T1 sequence (Q9Y2R2 1-300): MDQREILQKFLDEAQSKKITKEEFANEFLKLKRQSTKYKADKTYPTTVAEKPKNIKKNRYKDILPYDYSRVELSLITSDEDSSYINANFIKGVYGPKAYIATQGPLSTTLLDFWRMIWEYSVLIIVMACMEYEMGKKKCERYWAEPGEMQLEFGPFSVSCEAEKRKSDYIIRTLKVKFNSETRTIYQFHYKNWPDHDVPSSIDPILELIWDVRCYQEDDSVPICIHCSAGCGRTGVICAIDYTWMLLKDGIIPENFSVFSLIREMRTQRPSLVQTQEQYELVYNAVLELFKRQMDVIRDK

B1: LYP300: truncation of LYP immediately C-terminal to the catalytic domain (amino acids 1−300) (protein)
chain: MDQREILQKFLDEAQSKKITKEEFANEFLKLKRQSTKYKADKTYPTTVAEKPKNIKKNRYKDILPYDYSRVELSLITSDEDSSYINANFIKGVYGPKAYIATQGPLSTTLLDFWRMIWEYSVLIIVMACMEYEMGKKKCERYWAEPGEMQLEFGPFSVSCEAEKRKSDYIIRTLKVKFNSETRTIYQFHYKNWPDHDVPSSIDPILELIWDVRCYQEDDSVPICIHCSAGCGRTGVICAIDYTWMLLKDGIIPENFSVFSLIREMRTQRPSLVQTQEQYELVYNAVLELFKRQMDVIRDK
modifications: left off: HA, N-terminal, kept
B2: LYP300/S227: inactive mutant of LYP300 (protein, UniProt Q9Y2R2 1-300, looked up, fragment C227S)
chain: MDQREILQKFLDEAQSKKITKEEFANEFLKLKRQSTKYKADKTYPTTVAEKPKNIKKNRYKDILPYDYSRVELSLITSDEDSSYINANFIKGVYGPKAYIATQGPLSTTLLDFWRMIWEYSVLIIVMACMEYEMGKKKCERYWAEPGEMQLEFGPFSVSCEAEKRKSDYIIRTLKVKFNSETRTIYQFHYKNWPDHDVPSSIDPILELIWDVRCYQEDDSVPICIHSSAGCGRTGVICAIDYTWMLLKDGIIPENFSVFSLIREMRTQRPSLVQTQEQYELVYNAVLELFKRQMDVIRDK
B3: LYP/S227: inactive mutant of LYP (protein, UniProt Q9Y2R2 1-807, looked up, variant C227S)
Tyrosine-protein phosphatase …: MDQREILQKFLDEAQSKKITKEEFANEFLKLKRQSTKYKADKTYPTTVAEKPKNIKKNRYKDILPYDYSRVELSLITSDEDSSYINANFIKGVYGPKAYIATQGPLSTTLLDFWRMIWEYSVLIIVMACMEYEMGKKKCERYWAEPGEMQLEFGPFSVSCEAEKRKSDYIIRTLKVKFNSETRTIYQFHYKNWPDHDVPSSIDPILELIWDVRCYQEDDSVPICIHSSAGCGRTGVICAIDYTWMLLKDGIIPENFSVFSLIREMRTQRPSLVQTQEQYELVYNAVLELFKRQMDVIRDKHSGTESQAKHCIPEKNHTLQADSYSPNLPKSTTKAAKMMNQQRTKMEIKESSSFDFRTSEISAKEELVLHPAKSSTSFDFLELNYSFDKNADTTMKWQTKAFPIVGEPLQKHQSLDLGSLLFEGCSNSKPVNAAGRYFNSKVPITRTKSTPFELIQQRETKEVDSKENFSYLESQPHDSCFVEMQAQKVMHVSSAELNYSLPYDSKHQIRNASNVKHHDSSALGVYSYIPLVENPYFSSWPPSGTSSKMSLDLPEKQDGTVFPSSLLPTSSTSLFSYYNSHDSLSLNSPTNISSLLNQESAVLATAPRIDDEIPPPLPVRTPESFIVVEEAGEFSPNVPKSLSSAVKVKIGTSLEWGGTSEPKKFDDSVILRPSKSVKLRSPKSELHQDRSSPPPPLPERTLESFFLADEDCMQAQSIETYSTSYPDTMENSTSSKQTLKTPGKSFTRSKSLKILRNMKKSICNSCPPNKPAESVQSNNSSSFLNFGFANRFSKPKGPRNPPPTWNI
B4: LYP: lymphoid tyrosine phosphatase LYP, encoded by the PTPN22 gene (protein, UniProt Q9Y2R2 1-807, looked up)
Tyrosine-protein phosphatase …: MDQREILQKFLDEAQSKKITKEEFANEFLKLKRQSTKYKADKTYPTTVAEKPKNIKKNRYKDILPYDYSRVELSLITSDEDSSYINANFIKGVYGPKAYIATQGPLSTTLLDFWRMIWEYSVLIIVMACMEYEMGKKKCERYWAEPGEMQLEFGPFSVSCEAEKRKSDYIIRTLKVKFNSETRTIYQFHYKNWPDHDVPSSIDPILELIWDVRCYQEDDSVPICIHCSAGCGRTGVICAIDYTWMLLKDGIIPENFSVFSLIREMRTQRPSLVQTQEQYELVYNAVLELFKRQMDVIRDKHSGTESQAKHCIPEKNHTLQADSYSPNLPKSTTKAAKMMNQQRTKMEIKESSSFDFRTSEISAKEELVLHPAKSSTSFDFLELNYSFDKNADTTMKWQTKAFPIVGEPLQKHQSLDLGSLLFEGCSNSKPVNAAGRYFNSKVPITRTKSTPFELIQQRETKEVDSKENFSYLESQPHDSCFVEMQAQKVMHVSSAELNYSLPYDSKHQIRNASNVKHHDSSALGVYSYIPLVENPYFSSWPPSGTSSKMSLDLPEKQDGTVFPSSLLPTSSTSLFSYYNSHDSLSLNSPTNISSLLNQESAVLATAPRIDDEIPPPLPVRTPESFIVVEEAGEFSPNVPKSLSSAVKVKIGTSLEWGGTSEPKKFDDSVILRPSKSVKLRSPKSELHQDRSSPPPPLPERTLESFFLADEDCMQAQSIETYSTSYPDTMENSTSSKQTLKTPGKSFTRSKSLKILRNMKKSICNSCPPNKPAESVQSNNSSSFLNFGFANRFSKPKGPRNPPPTWNI
modifications: HA tag
B5: LYP423: LYP truncation, amino acids 1−423 (protein, UniProt Q9Y2R2 1-423, looked up, fragment)
chain: MDQREILQKFLDEAQSKKITKEEFANEFLKLKRQSTKYKADKTYPTTVAEKPKNIKKNRYKDILPYDYSRVELSLITSDEDSSYINANFIKGVYGPKAYIATQGPLSTTLLDFWRMIWEYSVLIIVMACMEYEMGKKKCERYWAEPGEMQLEFGPFSVSCEAEKRKSDYIIRTLKVKFNSETRTIYQFHYKNWPDHDVPSSIDPILELIWDVRCYQEDDSVPICIHCSAGCGRTGVICAIDYTWMLLKDGIIPENFSVFSLIREMRTQRPSLVQTQEQYELVYNAVLELFKRQMDVIRDKHSGTESQAKHCIPEKNHTLQADSYSPNLPKSTTKAAKMMNQQRTKMEIKESSSFDFRTSEISAKEELVLHPAKSSTSFDFLELNYSFDKNADTTMKWQTKAFPIVGEPLQKHQSLDLGSLLFE
B6: LYP320: LYP truncation, amino acids 1−320 (protein)
chain: MDQREILQKFLDEAQSKKITKEEFANEFLKLKRQSTKYKADKTYPTTVAEKPKNIKKNRYKDILPYDYSRVELSLITSDEDSSYINANFIKGVYGPKAYIATQGPLSTTLLDFWRMIWEYSVLIIVMACMEYEMGKKKCERYWAEPGEMQLEFGPFSVSCEAEKRKSDYIIRTLKVKFNSETRTIYQFHYKNWPDHDVPSSIDPILELIWDVRCYQEDDSVPICIHCSAGCGRTGVICAIDYTWMLLKDGIIPENFSVFSLIREMRTQRPSLVQTQEQYELVYNAVLELFKRQMDVIRDKHSGTESQAKHCIPEKNHTLQ
modifications: left off: His6, end not stated, cleaved

Columns and labels:
[1] = target: T1, LYP300; experiment: Phosphatase assay, trans effect of peptides on LYP300; type: biochemical; details: Figure 5A,C; 5 nM LYP300; DiFMUP; Bis-Tris pH 6.0
[2] = Gel filtration chromatography; type: physicochemical; details: Superdex 75 10/300 GL; TNE and phosphatase buffers
[3] = system: LYP; type: biochemical, human; details: Figure 2C; Vmax, 1 nM enzyme, 0.4 mM DiFMUP, triplicate
Summary of the method: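 FLAG-tagged full-length LYP and C-terminal truncations (aa 1−300, 1−423, 1−517, 1−600) were expressed in baculovirus-infected Sf9 cells. They were purified on M2-FLAG beads, eluted with FLAG peptide plus DTT into 50 mM Tris-HCl pH 8.0, 0.5 mM EDTA, 1 mM DTT (>80% pure). Activity was measured under Vmax conditions in 50−100 mM Bis-Tris pH 6.0, 1−5 mM DTT. DiFMUP hydrolysis was followed continuously by fluorescence (ex 360, em 460 nm), with background subtracted using no-enzyme triplicates.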

[4] = system: LYP; type: biochemical, human; details: Figure 2D; Vmax, 1 nM enzyme, 0.16 mM peptide, triplicate
[5] = system: T cell receptor (TCR) signaling; details: T cells; ref [4]-[8]; cited from earlier work
[6] = system: LYP; experiment: Phosphatase kinetics of LYP300 and LYP320 from E. coli on DiFMUP; type: biochemical, human; details: purified from bacterial lysates
Summary of the method: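 LYP300 and LYP320 (aa 1−300, 1−320) expressed in BL21(DE3) from pET28a. Purified by Ni2+-NTA, His tag cleaved with thrombin, protease removed on benzamidine, dialysed into 50 mM Tris-HCl pH 8.0, 0.5 mM EDTA, 1 mM DTT. 5 nM enzyme was assayed in Bis-Tris pH 6.0/DTT over a DiFMUP concentration range. Fluorescence (ex 360, em 460 nm) was read continuously at initial rate. Triplicates were corrected against no-enzyme blanks and fitted to Michaelis–Menten.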

[7] = system: LYP; experiment: Phosphatase kinetics of LYP300 and LYP320 from E. coli on pTyr peptide; type: biochemical, human; details: purified from bacterial lysates

Molecule	Phosphatase activity on DiFMUP [3]	Phosphatase activity on pTyr peptide [4]	further results
HSGTESQAKHCIPEKNHTLQ [peptide of amino acids 301−320]	–	–	Inhibition of LYP300 phosphatase activity by peptide [1]: substantial inhibition of the phosphatase activity
biotin-ATAPRIDDEIPPPLPVRTPESFIVVEEAGEFSPNVPKSLS (Biotin-ATAPRIDDEIPPPLPVRTPESFIVVEEAGEFSPNVPKSLS) [peptide of amino acids 604−643, reference compound]	–	–	Inhibition of LYP300 phosphatase activity by peptide [1]: did not lead to any significant inhibition of the phosphatase activity
B1	greatly increased phosphatase activity	greatly increased phosphatase activity	Oligomeric state by gel filtration [2]: elute as monomers
B2	did not exhibit any activity	did not exhibit any activity	–
B3	did not exhibit any activity	did not exhibit any activity	–
B4	–	–	Inhibition of T cell receptor signaling [5]: potently inhibit T cell receptor (TCR) signaling
B5	slightly increased activity	slightly increased activity	–
B6	–	–	Oligomeric state by gel filtration [2]: elute as monomers; Activity relative to LYP300 on DiFMUP [6]: consistently less active than LYP300; Activity relative to LYP300 on pTyr peptide [7]: consistently less active than LYP300
